Consider 8 compounds from article PMC10433466 (ACS Omega, 2023).

In series [1] the test system is P. aeruginosa PA108590. Put plainly: Checkerboard assay with BLs. It is filed as cell-based.
The test system of series [2] is P. aeruginosa PA86052. Briefly: Checkerboard assay with BLs. It is filed as cell-based.
In the next series the test system is P. aeruginosa PA107092. Put plainly: Checkerboard assay with BLs. It is filed as cell-based.
A further series concerns P. aeruginosa PA88949. Put plainly: Checkerboard assay with BLs. The format is cell-based.
The next series deals with P. aeruginosa PA109084. Put plainly: Checkerboard assay with BLs. The format is cell-based.
Series [3] concerns P. aeruginosa PAO1. Briefly: Checkerboard RIF potentiation in CAMHB and Mg2+-supplemented CAMHB. As to conditions: RIF alone. It is filed as cell-based. The essentials: (§1)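 Checkerboard in CAMHB: the antibiotic or BL/BLI was twofold serially diluted on one axis and the adjuvant on the other. The inoculum was prepared as for MIC (0.5 McFarland, 1:50, about 5 × 10^5 cfu/mL) and plates ran at 37 °C overnight, with turbidity read at 595 nm. Each FIC is combination MIC over single-agent MIC, and FICI is their sum: ≤0.5 synergy, 0.5–4 additive, >4 antagonism. Runs were done at least twice.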

For another series, the system named is A. baumannii ATCC 17978. Briefly: Antimicrobial susceptibility assay. It is filed as cell-based. As to conditions: Acinetobacter baumannii, ATCC17978, read-out: minimum inhibitory concentration (MIC). The essentials:
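CLSI broth microdilution. Overnight culture adjusted in saline to 0.5 McFarland, then diluted 1:50 in cation-adjusted Mueller Hinton broth to about 5 × 10^5 cfu/mL final. Test compound twofold serially diluted in the same broth, mixed with an equal volume of inoculum, incubated at 37 °C overnight. MIC is the lowest concentration without visible turbidity (595 nm). Run at least twice; repeated if outside twofold agreement.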

The subject of the next series is E. coli ATCC 25922. Briefly: Antimicrobial susceptibility assay. The format is cell-based. The conditions noted are these: Escherichia coli, ATCC25922, read-out: minimum inhibitory concentration (MIC). The essentials:
(§2)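 Broth microdilution following CLSI guidance. An overnight culture was adjusted in saline to 0.5 McFarland, diluted 1:50 in CAMHB and inoculated at about 5 × 10^5 cfu/mL final. Agents were twofold serially diluted in CAMHB, mixed with equal volumes of inoculum and held at 37 °C overnight. MIC was the lowest concentration without visible turbidity, read at 595 nm. Runs were done at least twice and repeated if outside twofold agreement.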

In series [4] the test system is P. aeruginosa PAO1. As to conditions: cited from earlier work.
Series [5] concerns P. aeruginosa PAO1. Put plainly: Antimicrobial susceptibility assay. The format is cell-based. As to conditions: Pseudomonas aeruginosa, PAO1, read-out: minimum inhibitory concentration (MIC). In outline:
as §2

The test system of series [6] is P. aeruginosa PAO1. Briefly: Checkerboard assay, antibiotic potentiation. As to conditions: PMBN (7 μM) vs 2c 8 μg/mL (2 μM). It is filed as cell-based. In outline:
as §1

The subject of series [7] is P. aeruginosa PA108590. Briefly: Potentiation of BL/BLI. It is filed as cell-based. The essentials: as §1
In series [8] the test system is P. aeruginosa PAO1. Briefly: Outer membrane permeabilization assay. The format is cell-based. The conditions noted are these: NPN 10 μM. The essentials:
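PAO1 suspension (OD600 0.4–0.6) was incubated with NPN (10 μM final) in 5 mM HEPES, 5 mM glucose and 5 μM CCCP for 30 min at room temperature in the dark. Test compound was then added at varying concentrations, and fluorescence (ex 350 / em 420 nm) was recorded every 30 s.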

Series [9] has as its system P. aeruginosa PA86052. Put plainly: Potentiation of BL/BLI. The format is cell-based. In outline: as §1
[10] abbreviates: ATM/AVI in the presence of 8 μg/mL compound 3 (3.5 μM) or PMBN (7 μM).
Setting [11] is: ATM/AVI with 8 μg/mL compound 3 (3.5 μM) or PMBN (7 μM).
Setting [12] is: CAZ/AVI in the presence of 8 μg/mL compound 3 (3.5 μM) or PMBN (7 μM).
[13] abbreviates: CAZ/AVI with 8 μg/mL compound 3 (3.5 μM) or PMBN (7 μM).
Where [14] appears, read: CTZ/TAZ in the presence of 8 μg/mL compound 3 (3.5 μM) or PMBN (7 μM).
Setting [15] is: CTZ/TAZ with 8 μg/mL compound 3 (3.5 μM) or PMBN (7 μM).
Setting [16] is: IMI/REL in the presence of 8 μg/mL compound 3 (3.5 μM) or PMBN (7 μM).
[17] abbreviates: IMI/REL with 8 μg/mL compound 3 (3.5 μM) or PMBN (7 μM).
[18] abbreviates: MER/VAB in the presence of 8 μg/mL compound 3 (3.5 μM) or PMBN (7 μM).
Where [19] appears, read: MER/VAB with 8 μg/mL compound 3 (3.5 μM) or PMBN (7 μM).

In brackets after ≈: the same amount, converted by molar mass. Several values for one entry are separate records, joined by “and”; a condition that tells them apart may be missing. Identical values can stand only once.

Regarding `C[C@H]1[C@H](NC(=O)/C(=N\OC(C)(C)C(=O)O)c2csc(N)n2)C(=O)N1S(=O)(=O)O` [ATM, aztreonam], the MICBL with P. aeruginosa PA108590 [1] (ATM alone) and in the series on P. aeruginosa PA86052 [2] (ATM alone) was 32 µg/mL each time.
Take `CC(C)(O/N=C(\C(=O)N[C@@H]1C(=O)N2C(C(=O)[O-])=C(C[n+]3ccccc3)CS[C@H]12)c1csc(N)n1)C(=O)O` [CAZ, ceftazidime]: the MICBL with P. aeruginosa PA107092 (CAZ alone) worked out at 128 µg/mL; with P. aeruginosa PA108590 [1] (CAZ alone) it was 64 µg/mL; with P. aeruginosa PA86052 [2] (CAZ alone), 64 µg/mL.
Take `Cn1c(N)c(NC(=O)NCCN)c[n+]1CC1=C(C(=O)O)N2C(=O)[C@@H](NC(=O)/C(=N\OC(C)(C)C(=O)[O-])c3nsc(N)n3)[C@H]2SC1` [CTZ, ceftolozane]: the MICBL is 4 µg/mL in the series on P. aeruginosa PA88949 (CTZ alone); 4 µg/mL with P. aeruginosa PA107092 (CTZ alone); 8 µg/mL and 4 µg/mL in the series with P. aeruginosa PA108590 [1] (CTZ alone); 8 µg/mL and 4 µg/mL in the series on P. aeruginosa PA109084 (CTZ alone); 8 µg/mL and 4 µg/mL with P. aeruginosa PA86052 [2] (CTZ alone).
Turning to `C[C@@H](O)[C@H]1C(=O)N2C(C(=O)O)=C(SCCN=CN)C[C@H]12` [IMI, imipenem], the MICBL in the series on P. aeruginosa PA88949 (IMI alone) was 64 µg/mL; in the series on P. aeruginosa PA107092 (IMI alone), 32 µg/mL; in the series on P. aeruginosa PA108590 [1] (IMI alone) it was 32 µg/mL; with P. aeruginosa PA109084 (IMI alone), 16 µg/mL; with P. aeruginosa PA86052 [2] (IMI alone) it was 64 µg/mL and 32 µg/mL.
For the compound `C[C@@H](O)[C@H]1C(=O)N2C(C(=O)O)=C(S[C@@H]3CN[C@H](C(=O)N(C)C)C3)[C@H](C)[C@H]12` [MER, meropenem], the MICBL was 16 µg/mL and 32 µg/mL with P. aeruginosa PA88949 (MER alone); 32 µg/mL and 64 µg/mL in the series with P. aeruginosa PA107092 (MER alone); 4 µg/mL and 8 µg/mL in the series on P. aeruginosa PA108590 [1] (MER alone); 16 µg/mL in the series with P. aeruginosa PA109084 (MER alone); 16 µg/mL with P. aeruginosa PA86052 [2] (MER alone).
On to `CO[C@H]1/C=C/O[C@@]2(C)Oc3c(C)c(O)c4c(O)c(c(/C=N/N5CCN(C)CC5)c(O)c4c3C2=O)NC(=O)/C(C)=C\C=C\[C@H](C)[C@H](O)[C@@H](C)[C@@H](O)[C@@H](C)[C@H](OC(C)=O)[C@@H]1C` [RIF, rifampicin], for which the MICRIF with P. aeruginosa PAO1 [3] (CAMHB) and in the series with P. aeruginosa PAO1 [3] (CAMHB with 20 mM Mg2+) was 32 µg/mL in each case.
In the case of `NC[C@H]1O[C@H](O[C@H]2[C@H](O)[C@@H](O[C@H]3O[C@H](CO)[C@@H](O)[C@H](N)[C@H]3O)[C@H](N)C[C@@H]2N)[C@H](N)C[C@@H]1O` [TOB, tobramycin], the figures for the MIC in the series with A. baumannii ATCC 17978, in the series on E. coli ATCC 25922 and in the series with P. aeruginosa PAO1 [5] were 0.5 µg/mL (≈ 1.07 µM), 2 µg/mL (≈ 4.28 µM) and 0.5 µg/mL (≈ 1.07 µM), respectively. In addition, the “synergy with NOV, RIF, MIN, LEV, CAZ” value in the series on P. aeruginosa PAO1 [4] is recorded as “did not synergize”.
With polymyxin B nonapeptide [PMBN], the “MIN potentiation relative to trimer 2c” value with P. aeruginosa PAO1 [6] worked out at 4 fold. The “MICBL/BLI [MIC with 3 or PMBN]” value in the series with P. aeruginosa PA108590 [7] (setting [10]) was 2 µg/mL; in the series with P. aeruginosa PA108590 [7] (setting [12]) it was 4 µg/mL; with P. aeruginosa PA108590 [7] (setting [14]), 2 µg/mL; in the series on P. aeruginosa PA108590 [7] (setting [16]), 1 µg/mL; in the series on P. aeruginosa PA108590 [7] (setting [18]), 4 [4] μg/mL; in the series with P. aeruginosa PA86052 [9] (setting [10]) it was 0.0625 µg/mL. The “MICBL/BLI [MIC with 3 or PMBN]” value came out at 0.25 µg/mL with P. aeruginosa PA86052 [9] (setting [12]), 0.0625 µg/mL with P. aeruginosa PA86052 [9] (setting [14]), 0.125 µg/mL in the series on P. aeruginosa PA86052 [9] (setting [16]) and 0.0312 µg/mL in the series on P. aeruginosa PA86052 [9] (setting [18]). Also, the fold potentiation in the series with P. aeruginosa PA108590 [7] (setting [11]) is 16 fold; with P. aeruginosa PA108590 [7] (setting [13]) it was 32 fold; in the series on P. aeruginosa PA108590 [7] (setting [15]) it was 2 fold; with P. aeruginosa PA108590 [7] (setting [17]), 32 fold; in the series on P. aeruginosa PA108590 [7] (setting [19]) it was 1 fold; in the series with P. aeruginosa PA86052 [9] (setting [11]), 1024 fold. The fold potentiation in the series with P. aeruginosa PA86052 [9] (setting [13]) is listed as 512 fold; in the series with P. aeruginosa PA86052 [9] (setting [15]), 128 fold; in the series with P. aeruginosa PA86052 [9] (setting [17]) it was 512 fold; in the series on P. aeruginosa PA86052 [9] (setting [19]), 512 fold. In addition, in the series on P. aeruginosa PAO1 [8], the “NPN fluorescence (OM permeabilization)” value was “increased fluorescence”.
